What all share (format): cell-based
The nature of data set [1]: Inhibition of HIV1 3B […] reverse transcriptase infected in human P4R5 MAGI cells assessed as reduction in viral infection after 2 hrs by Galacto-Star beta-galactosidase reporter gene assay. Particulars: Human immunodeficiency virus 1, 3B. In short, it runs like this:
(§1)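 Single-round infection against cell-free virus: compounds, virus and target cells incubated together 2 h, cells washed, then cultured a further 48 h. Infection read as HIV-LTR-driven galactosidase expression; EC50 = 50% effective concentration. Line 2 uses the X4 (lymphocytotropic) strain, line 3 the R5 (monocytotropic) strain. DMSO served as negative control and dextran sulfate as positive control. Triplicate (n = 3).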
(Reporter assays use an easily measured gene product as a stand-in for the process of interest.)

A short description of data set [2]: Inhibition of HIV1 BaL […] reverse transcriptase infected in human P4R5 MAGI cells assessed as reduction in viral infection after 2 hrs by Galacto-Star beta-galactosidase reporter gene assay. Particulars: Human immunodeficiency virus 1, BaL. In short, it runs like this: as §1
The nature of data set [3]: Cytotoxicity against human P4R5 MAGI cells after 2 hrs by MTT assay. In short, it runs like this:
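Cytotoxicity to target cells by MTT assay, giving CC50 (50% toxic concentration). Run in triplicate (n = 3).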
For orientation: Tetrazolium dyes change colour on reduction, which living cells bring about.

In the case of `Cc1cn([C@H]2C[C@H](N=[N+]=[N-])[C@@H](COC(=O)CCCCCCC(=O)OC[C@H]3O[C@@H](n4cc(C)c(=O)[nH]c4=O)C[C@@H]3N=[N+]=[N-])O2)c(=O)[nH]c1=O`, the concentration giving a half-maximal response (EC50) in data set [1] is 0.2 µM; in data set [2], under 0.15 µM. Moreover, the CC50 at 2 h in data set [3] was over 148 µM.

Regarding `Cc1cn([C@H]2C[C@H](F)[C@@H](COC(=O)CCC(=O)OC[C@@H]3O[C@H](n4ccc(N)nc4=O)CS3)O2)c(=O)[nH]c1=O`, the values for the 50% effective concentration (EC50) in data set [1] and in data set [2] were 44.5 µM and 42.2 µM, respectively. The compound also came in with a CC50 at 2 h in data set [3] of over 180 µM.

In the case of `Cc1cn([C@H]2C[C@H](N=[N+]=[N-])[C@@H](COC(=O)CCC(=O)OC[C@H]3O[C@@H](n4cc(C)c(=O)[nH]c4=O)C[C@@H]3N=[N+]=[N-])O2)c(=O)[nH]c1=O`, the EC50 amounted to 14 µM in data set [1] and 68.1 µM in data set [2]. The compound also yielded a CC50 at 2 h in data set [3] of over 162 µM.

For the compound `Cc1cn([C@H]2C[C@H](F)[C@@H](COC(=O)CCCCCCCCCCCCC(=O)O)O2)c(=O)[nH]c1=O`, the EC50 in data set [1] was 1.8 µM; in data set [2] it was 0.55 µM. In data set [3], this compound came in with a CC50 at 2 h of over 61 µM.

Take `Cc1cn([C@H]2C[C@H](F)[C@@H](COC(=O)CCCCCCCCCCCCC(=O)OC[C@@H]3O[C@H](n4cc(F)c(N)nc4=O)CS3)O2)c(=O)[nH]c1=O`: the values for the concentration for a half-maximal effect (EC50) in data set [1] and in data set [2] were 0.047 µM and 0.075 µM, respectively. The 50% cytotoxic concentration (CC50) at 2 h in data set [3] was over 42 µM.

For the compound `Cc1cn([C@H]2C[C@H](N=[N+]=[N-])[C@@H](COC(=O)CCC(=O)OC[C@H]3O[C@@H](n4cc(C)c(=O)[nH]c4=O)C[C@@H]3F)O2)c(=O)[nH]c1=O`, the EC50 was 14.7 µM in data set [1] and 17.5 µM in data set [2]. The CC50 at 2 h in data set [3] is over 168 µM.

For the compound `Cc1cn([C@H]2C[C@H](F)[C@@H](COC(=O)CCC(=O)OC[C@H]3O[C@@H](n4cc(C)c(=O)[nH]c4=O)C[C@@H]3F)O2)c(=O)[nH]c1=O`, the concentration for a half-maximal effect (EC50) in data set [1] came out at 3.7 µM; in data set [2], 3 µM. In data set [3], this compound had a CC50 at 2 h of over 175 µM.

For `Cc1cn([C@H]2C[C@H](F)[C@@H](COC(=O)CCCCCCCCCCCCC(=O)OC[C@@H]3O[C@H](n4ccc(N)nc4=O)CS3)O2)c(=O)[nH]c1=O`, the half-maximal effective concentration (EC50) came to 0.1 µM in data set [1] and 0.07 µM in data set [2]. Also, the half-maximal cytotoxic concentration (CC50) at 2 h in data set [3] is over 43 µM.

For the compound `Nc1ccn([C@@H]2CS[C@H](COC(=O)CCCCCCC(=O)OC[C@@H]3O[C@H](n4ccc(N)nc4=O)CS3)O2)c(=O)n1`, the figures for the EC50 in data set [1] and in data set [2] were 26.6 µM and 4.7 µM, respectively. The same compound registered a CC50 at 2 h in data set [3] of over 168 µM.

With `Cc1cn([C@H]2C[C@H](F)[C@@H](COC(=O)CCCCCCC(=O)OC[C@H]3O[C@@H](n4cc(C)c(=O)[nH]c4=O)C[C@@H]3F)O2)c(=O)[nH]c1=O`, the 50% effective concentration (EC50) in data set [1] is 0.4 µM; in data set [2] it was 0.5 µM. In addition, the CC50 at 2 h in data set [3] is over 160 µM.

As to `Nc1ccn([C@@H]2CS[C@H](COC(=O)CCCCCCCCCCCCC(=O)OC[C@@H]3O[C@H](n4cc(F)c(N)nc4=O)CS3)O2)c(=O)n1`, the 50% effective concentration (EC50) in data set [1] is 0.18 µM; in data set [2], 0.073 µM. In data set [3], the 50% cytotoxic concentration (CC50) at 2 h is over 43 µM.

Regarding `Cc1cn([C@H]2C[C@H](N=[N+]=[N-])[C@@H](COC(=O)CCC(=O)OC[C@@H]3O[C@H](n4ccc(N)nc4=O)CS3)O2)c(=O)[nH]c1=O`, the figures for the 50% effective concentration (EC50) in data set [1] and in data set [2] were 16.1 µM and 19.2 µM, respectively. In addition, the half-maximal cytotoxic concentration (CC50) at 2 h in data set [3] is over 173 µM.

In the case of `Cc1cn([C@H]2C[C@H](F)[C@@H](CO)O2)c(=O)[nH]c1=O` [ALOVUDINE], the 50% effective concentration (EC50) is 0.8 µM in data set [1] and 3.3 µM in data set [2]. The same compound displayed a CC50 at 2 h in data set [3] of over 410 µM.

On to `Nc1nc(=O)n([C@@H]2CS[C@H](CO)O2)cc1F` [EMTRICITABINE], for which the EC50 in data set [1] was found to be 1.9 µM; in data set [2], 0.7 µM. In data set [3], this compound returned a CC50 at 2 h of over 200 µM.

Regarding `Nc1ccn([C@@H]2CS[C@H](CO)O2)c(=O)n1` [LAMIVUDINE], the figures for the concentration for a half-maximal effect (EC50) in data set [1] and in data set [2] were 32.7 µM and 11.3 µM, respectively. Also, it took 80.3 µM to reach half-maximal cytotoxicity in data set [3] (CC50 at 2 h).

For the compound `Cc1cn([C@H]2C[C@H](N=[N+]=[N-])[C@@H](CO)O2)c(=O)[nH]c1=O` [ZIDOVUDINE], the EC50 worked out at 34.4 µM in data set [1] and 129 µM in data set [2]. The compound further yielded a CC50 at 2 h in data set [3] of over 374 µM.

What is called EC50 is the midpoint of the concentration-response curve. The term CC50 denotes the concentration giving 50% cytotoxicity. Higher therefore signals lower toxicity to the cells.

(Values after ChEMBL document CHEMBL4014299, “Synthesis and anti-HIV activities of unsymmetrical long chain dicarboxylate esters of dinucleoside reverse transcriptase inhibitors” (Bioorg Med Chem Lett, 2017).)
